Measurements reported in ChEMBL document CHEMBL3098105, “7,7'-Diazaindirubin--a small molecule inhibitor of casein kinase 2 in vitro and in cells” (Bioorg Med Chem, 2014).
Active and inactive are the calls of the source. The rule behind the calls is not given here.

Columns and labels:
[1] = biological target: Vascular endothelial growth factor receptor 3 (Homo sapiens) (UniProt P35916); assay: Inhibition of VEGF-R3 (unknown origin) assessed as residual activity at 1 uM relative to control
[2] = biological target: Tyrosine-protein kinase BTK (Homo sapiens) (UniProt Q06187); assay: Inhibition of human BTK assessed as residual activity at 1 uM relative to control
[3] = biological target: Tyrosine-protein kinase Lck (Homo sapiens) (UniProt P06239); assay: Inhibition of human Lck assessed as residual activity at 1 uM relative to control
MCF7 [4] = assay: Cell cycle arrest in human MCF7 cells assessed as accumulation at G2/M phase at 0.25 uM after 24 hrs using propidium iodide staining by FACS analysis (reference value: 22.13%); type: functional
[5] = biological target: Tyrosine-protein kinase SYK (Homo sapiens) (UniProt P43405); assay: Inhibition of human Syk assessed as residual activity at 1 uM relative to control
[6] = Antiproliferative activity against human HCC2998 cells after 3 days by sulforhodamine B assay; type: functional; settings: HCC 2998, 72 h
Summary of the method: (§1)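 Tested in the NCI 60 cell line panel. GI50 is the concentration giving 50% inhibition of cell growth, and values are the mean of two series of tests.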

[7] = biological target: Mitogen-activated protein kinase 8 (Homo sapiens) (UniProt P45983); assay: Inhibition of human JNK1alpha1 assessed as residual activity at 1 uM relative to control
[8] = biological target: CDK7/Cyclin H/MNAT1 (Homo sapiens) (UniProt P51946+P50613+P51948); assay: Inhibition of human CDK7/cyclinH/MAT1 assessed as residual activity at 1 uM relative to control; type: protein-complex assay
DU-145 = assay: Antiproliferative activity against human DU145 cells after 3 days by sulforhodamine B assay; type: functional; settings: DU-145, 72 h; summary of the method: as §1
[9] = biological target: Homeodomain-interacting protein kinase 3 (Homo sapiens) (UniProt Q9H422); assay: Inhibition of human HIPK3 assessed as residual activity at 1 uM relative to control
[10] = biological target: Mitogen-activated protein kinase kinase kinase 7 (Homo sapiens) (UniProt O43318); assay: Inhibition of human TAK1 assessed as residual activity at 1 uM relative to control
[11] = biological target: Epidermal growth factor receptor (Homo sapiens) (UniProt P00533); assay: Inhibition of EGF-R (unknown origin) assessed as residual activity at 1 uM relative to control
[12] = biological target: MAP kinase-interacting serine/threonine-protein kinase 2 (Homo sapiens) (UniProt Q9HBH9); assay: Inhibition of human Mnk2 assessed as residual activity at 1 uM relative to control
[13] = biological target: Proto-oncogene tyrosine-protein kinase receptor Ret (Homo sapiens) (UniProt P07949); assay: Inhibition of human Ret assessed as residual activity at 1 uM relative to control
[14] = biological target: T1, Casein kinase II (Homo sapiens) (UniProt P67870+P68400+P19784); assay: Inhibition of CK2 in human MCF7 cells assessed as time of delay for GSK3beta phosphorylation at Ser9 at 1 uM by Western blot analysis; type: cell-based
Summary of the method: (§2)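 MCF7 cells were grown at 37 °C and 5% CO2 in DMEM with 10% heat-inactivated FBS and penicillin/streptomycin. Cells were exposed to 1 µM for the indicated times, with DMSO as the untreated control. Extracts were made in urea lysis buffer, and 20–40 µg protein was run on 10% SDS–PAGE. Blots were probed with primary antibodies (1:1000, overnight, 4 °C) and read by ECL, with β-actin as loading control.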

[15] = biological target: MAP kinase-activated protein kinase 2 (Homo sapiens) (UniProt P49137); assay: Inhibition of human MAPKAP-K2 assessed as residual activity at 1 uM relative to control
[16] = biological target: Platelet-derived growth factor receptor beta (Homo sapiens) (UniProt P09619); assay: Inhibition of human PDGFRbeta assessed as residual activity at 1 uM relative to control
[17] = biological target: RAC-beta serine/threonine-protein kinase (Homo sapiens) (UniProt P31751); assay: Inhibition of human PKBbeta assessed as residual activity at 1 uM relative to control
[18] = biological target: RAF proto-oncogene serine/threonine-protein kinase (Homo sapiens) (UniProt P04049); assay: Inhibition of RAF1 (unknown origin) assessed as residual activity at 10 uM relative to control
[19] = biological target: Calcium/calmodulin-dependent protein kinase type 1D (Homo sapiens) (UniProt Q8IU85); assay: Inhibition of human CaMK1delta assessed as residual activity at 1 uM relative to control
[20] = biological target: Serine/threonine-protein kinase WNK3 (Homo sapiens) (UniProt Q9BYP7); assay: Inhibition of human WNK3 assessed as residual activity at 1 uM relative to control
IGROV-1 = assay: Antiproliferative activity against human IGROV1 cells after 3 days by sulforhodamine B assay; type: functional; settings: IGROV-1, 72 h; summary of the method: as §1
[21] = biological target: Fibroblast growth factor receptor 2 (Homo sapiens) (UniProt P21802); assay: Inhibition of human FGFR2 assessed as residual activity at 1 uM relative to control
[22] = biological target: Cyclin-dependent kinase 2/cyclin E1 (Homo sapiens) (UniProt P24864+P24941); assay: Inhibition of human CDK2/cyclinE assessed as residual activity at 1 uM relative to control; type: protein-complex assay
[23] = biological target: Protein kinase C gamma type (Homo sapiens) (UniProt P05129); assay: Inhibition of human PKCgamma assessed as residual activity at 1 uM relative to control
[24] = biological target: Cytoplasmic tyrosine-protein kinase BMX (Homo sapiens) (UniProt P51813); assay: Inhibition of human Bmx assessed as residual activity at 1 uM relative to control
[25] = Antiproliferative activity against human SF539 cells after 3 days by sulforhodamine B assay; type: functional; settings: SF-539, 72 h; summary of the method: as §1
[26] = biological target: PAS domain-containing serine/threonine-protein kinase (Homo sapiens) (UniProt Q96RG2); assay: Inhibition of human PASK assessed as residual activity at 1 uM relative to control
[27] = biological target: Serine/threonine-protein kinase B-raf (Homo sapiens) (UniProt P15056); assay: Inhibition of wild type B-RAF (unknown origin) assessed as residual activity at 1 uM relative to control
[28] = biological target: T1, Casein kinase II (Homo sapiens); assay: Inhibition of CK2-mediated Wnt signaling in human MCF7 cells assessed as reduction of beta-catenin level at 1 uM after 15 mins by Western blot analysis; type: cell-based; summary of the method: as §2
MCF7 [29] = assay: Cell cycle arrest in human MCF7 cells assessed as accumulation at G1 phase at 1 uM after 24 hrs using propidium iodide staining by FACS analysis (reference value: 57.74%); type: functional
[30] = biological target: Receptor-type tyrosine-protein kinase FLT3 (Homo sapiens) (UniProt P36888); assay: Inhibition of FLT3 (unknown origin) assessed as residual activity at 10 uM relative to control
MCF7 [31] = assay: Cell cycle arrest in human MCF7 cells assessed as accumulation at G1 phase at 0.5 uM after 24 hrs using propidium iodide staining by FACS analysis (reference value: 57.74%); type: functional
[32] = biological target: Fibroblast growth factor receptor 4 (Homo sapiens) (UniProt P22455); assay: Inhibition of human FGFR4 assessed as residual activity at 1 uM relative to control
Fibroblast growth factor receptor 4 (Homo sapiens), sequence (P22455 22-802 limits assumed): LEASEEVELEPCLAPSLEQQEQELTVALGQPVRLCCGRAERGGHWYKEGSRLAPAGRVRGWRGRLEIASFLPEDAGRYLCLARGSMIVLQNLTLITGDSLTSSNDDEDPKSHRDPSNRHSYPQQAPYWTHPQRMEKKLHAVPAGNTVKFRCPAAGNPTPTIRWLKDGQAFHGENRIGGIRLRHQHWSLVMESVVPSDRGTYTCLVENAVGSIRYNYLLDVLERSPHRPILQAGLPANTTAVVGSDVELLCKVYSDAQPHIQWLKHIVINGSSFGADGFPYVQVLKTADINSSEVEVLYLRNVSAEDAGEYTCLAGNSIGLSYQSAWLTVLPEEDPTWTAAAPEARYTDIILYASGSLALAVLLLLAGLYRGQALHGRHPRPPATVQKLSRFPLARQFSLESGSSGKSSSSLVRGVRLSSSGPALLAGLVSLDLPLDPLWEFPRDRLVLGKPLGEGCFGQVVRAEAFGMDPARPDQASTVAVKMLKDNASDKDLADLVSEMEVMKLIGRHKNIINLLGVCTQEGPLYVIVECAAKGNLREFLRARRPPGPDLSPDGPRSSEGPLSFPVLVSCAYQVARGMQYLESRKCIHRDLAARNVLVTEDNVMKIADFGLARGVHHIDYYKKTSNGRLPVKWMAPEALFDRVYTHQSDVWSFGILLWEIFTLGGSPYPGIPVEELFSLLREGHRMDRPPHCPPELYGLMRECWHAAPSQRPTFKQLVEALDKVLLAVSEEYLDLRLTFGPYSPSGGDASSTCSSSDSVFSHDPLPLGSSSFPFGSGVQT

RAC-beta serine/threonine-protein kinase (Homo sapiens), sequence (P31751 whole entry): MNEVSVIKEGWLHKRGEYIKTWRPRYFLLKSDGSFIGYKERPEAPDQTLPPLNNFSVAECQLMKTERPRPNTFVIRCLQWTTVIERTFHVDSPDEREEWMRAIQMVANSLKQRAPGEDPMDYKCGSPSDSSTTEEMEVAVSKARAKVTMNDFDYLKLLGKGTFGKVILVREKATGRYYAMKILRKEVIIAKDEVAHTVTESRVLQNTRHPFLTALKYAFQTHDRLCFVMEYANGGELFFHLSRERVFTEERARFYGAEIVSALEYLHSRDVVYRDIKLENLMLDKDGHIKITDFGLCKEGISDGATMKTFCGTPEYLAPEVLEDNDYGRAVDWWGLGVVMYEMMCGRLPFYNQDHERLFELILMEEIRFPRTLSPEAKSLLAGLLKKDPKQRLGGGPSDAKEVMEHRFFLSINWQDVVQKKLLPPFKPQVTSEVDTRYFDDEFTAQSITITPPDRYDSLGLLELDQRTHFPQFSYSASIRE
Serine/threonine-protein kinase B-raf (Homo sapiens), sequence (P15056 whole entry): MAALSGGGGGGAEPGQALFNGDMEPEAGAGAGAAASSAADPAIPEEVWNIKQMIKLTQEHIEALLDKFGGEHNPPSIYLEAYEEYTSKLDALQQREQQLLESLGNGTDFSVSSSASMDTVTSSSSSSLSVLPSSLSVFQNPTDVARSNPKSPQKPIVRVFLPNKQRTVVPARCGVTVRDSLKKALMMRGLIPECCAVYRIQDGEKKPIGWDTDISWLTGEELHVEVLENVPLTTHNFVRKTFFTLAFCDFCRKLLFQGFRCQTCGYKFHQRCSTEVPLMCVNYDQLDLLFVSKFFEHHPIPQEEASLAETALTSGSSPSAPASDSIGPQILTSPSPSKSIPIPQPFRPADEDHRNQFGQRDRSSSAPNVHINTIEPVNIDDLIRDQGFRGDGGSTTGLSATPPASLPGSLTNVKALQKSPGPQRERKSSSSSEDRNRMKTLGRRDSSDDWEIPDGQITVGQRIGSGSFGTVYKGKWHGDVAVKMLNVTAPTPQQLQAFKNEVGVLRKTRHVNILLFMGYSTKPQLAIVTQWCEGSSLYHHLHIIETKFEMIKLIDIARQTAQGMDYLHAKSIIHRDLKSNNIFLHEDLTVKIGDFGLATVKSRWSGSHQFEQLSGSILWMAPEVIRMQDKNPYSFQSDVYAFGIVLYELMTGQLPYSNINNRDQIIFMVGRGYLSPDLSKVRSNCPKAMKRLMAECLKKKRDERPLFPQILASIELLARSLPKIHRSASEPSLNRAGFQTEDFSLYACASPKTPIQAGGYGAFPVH
MAP kinase-activated protein kinase 2 (Homo sapiens), sequence (P49137 whole entry, looked up): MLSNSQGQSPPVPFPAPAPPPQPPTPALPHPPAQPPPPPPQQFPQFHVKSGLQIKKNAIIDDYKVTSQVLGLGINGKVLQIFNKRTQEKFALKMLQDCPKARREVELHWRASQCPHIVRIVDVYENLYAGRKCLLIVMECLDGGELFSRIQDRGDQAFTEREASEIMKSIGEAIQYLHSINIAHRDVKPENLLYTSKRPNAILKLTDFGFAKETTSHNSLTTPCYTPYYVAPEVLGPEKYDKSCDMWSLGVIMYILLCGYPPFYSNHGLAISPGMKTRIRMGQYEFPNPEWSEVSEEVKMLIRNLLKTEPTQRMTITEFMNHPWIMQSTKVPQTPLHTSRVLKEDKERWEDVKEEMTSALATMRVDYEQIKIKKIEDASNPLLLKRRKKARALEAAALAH
MAP kinase-interacting serine/threonine-protein kinase 2 (Homo sapiens), sequence (Q9HBH9 whole entry, looked up): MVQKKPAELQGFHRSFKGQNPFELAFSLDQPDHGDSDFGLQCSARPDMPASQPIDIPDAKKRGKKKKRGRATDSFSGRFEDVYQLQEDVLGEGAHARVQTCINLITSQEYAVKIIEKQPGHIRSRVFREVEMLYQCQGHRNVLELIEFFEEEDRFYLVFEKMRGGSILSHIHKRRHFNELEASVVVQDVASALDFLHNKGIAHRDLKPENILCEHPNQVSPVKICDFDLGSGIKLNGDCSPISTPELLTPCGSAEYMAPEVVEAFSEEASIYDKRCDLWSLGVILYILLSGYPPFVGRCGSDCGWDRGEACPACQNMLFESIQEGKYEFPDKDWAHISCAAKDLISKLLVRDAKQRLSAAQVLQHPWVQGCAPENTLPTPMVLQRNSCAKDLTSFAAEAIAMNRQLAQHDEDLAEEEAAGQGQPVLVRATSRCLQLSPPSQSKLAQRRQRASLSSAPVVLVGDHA
Fibroblast growth factor receptor 2 (Homo sapiens), sequence (P21802 22-821 limits assumed): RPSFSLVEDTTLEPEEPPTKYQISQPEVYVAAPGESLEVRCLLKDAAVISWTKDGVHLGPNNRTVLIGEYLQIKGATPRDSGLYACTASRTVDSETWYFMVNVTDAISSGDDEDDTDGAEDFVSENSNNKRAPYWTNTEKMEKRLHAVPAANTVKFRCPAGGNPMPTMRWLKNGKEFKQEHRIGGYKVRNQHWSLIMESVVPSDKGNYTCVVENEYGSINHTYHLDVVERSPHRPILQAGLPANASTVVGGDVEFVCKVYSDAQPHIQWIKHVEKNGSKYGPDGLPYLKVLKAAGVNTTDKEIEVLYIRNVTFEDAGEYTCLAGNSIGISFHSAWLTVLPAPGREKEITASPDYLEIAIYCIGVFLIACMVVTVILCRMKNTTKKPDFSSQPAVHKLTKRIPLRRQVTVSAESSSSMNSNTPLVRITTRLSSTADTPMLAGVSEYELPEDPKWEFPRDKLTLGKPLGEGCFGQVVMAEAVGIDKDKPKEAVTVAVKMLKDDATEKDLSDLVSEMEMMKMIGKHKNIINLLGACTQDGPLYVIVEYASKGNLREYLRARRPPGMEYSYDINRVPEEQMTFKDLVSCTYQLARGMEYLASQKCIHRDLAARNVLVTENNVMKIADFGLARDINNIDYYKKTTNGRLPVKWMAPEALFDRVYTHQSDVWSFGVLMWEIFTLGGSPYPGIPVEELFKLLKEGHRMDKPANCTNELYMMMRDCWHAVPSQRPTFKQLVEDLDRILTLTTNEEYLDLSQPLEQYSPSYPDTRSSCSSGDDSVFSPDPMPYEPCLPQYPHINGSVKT
Tyrosine-protein kinase Lck (Homo sapiens), sequence (P06239 2-509 limits assumed): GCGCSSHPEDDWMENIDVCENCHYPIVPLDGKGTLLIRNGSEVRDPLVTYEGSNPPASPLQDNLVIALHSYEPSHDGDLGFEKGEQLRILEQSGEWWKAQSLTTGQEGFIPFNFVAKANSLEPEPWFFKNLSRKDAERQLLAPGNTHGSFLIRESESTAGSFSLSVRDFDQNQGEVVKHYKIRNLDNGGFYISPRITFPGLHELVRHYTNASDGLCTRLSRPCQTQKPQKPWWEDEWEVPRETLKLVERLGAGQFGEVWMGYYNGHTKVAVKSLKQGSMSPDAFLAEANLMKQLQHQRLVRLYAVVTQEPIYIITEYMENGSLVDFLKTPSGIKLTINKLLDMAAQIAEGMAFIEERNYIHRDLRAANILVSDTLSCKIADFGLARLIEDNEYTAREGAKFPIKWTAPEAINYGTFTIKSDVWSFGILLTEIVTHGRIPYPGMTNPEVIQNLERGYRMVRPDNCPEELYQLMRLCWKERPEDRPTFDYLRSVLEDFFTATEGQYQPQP
Mitogen-activated protein kinase 8 (Homo sapiens), sequence (P45983 whole entry): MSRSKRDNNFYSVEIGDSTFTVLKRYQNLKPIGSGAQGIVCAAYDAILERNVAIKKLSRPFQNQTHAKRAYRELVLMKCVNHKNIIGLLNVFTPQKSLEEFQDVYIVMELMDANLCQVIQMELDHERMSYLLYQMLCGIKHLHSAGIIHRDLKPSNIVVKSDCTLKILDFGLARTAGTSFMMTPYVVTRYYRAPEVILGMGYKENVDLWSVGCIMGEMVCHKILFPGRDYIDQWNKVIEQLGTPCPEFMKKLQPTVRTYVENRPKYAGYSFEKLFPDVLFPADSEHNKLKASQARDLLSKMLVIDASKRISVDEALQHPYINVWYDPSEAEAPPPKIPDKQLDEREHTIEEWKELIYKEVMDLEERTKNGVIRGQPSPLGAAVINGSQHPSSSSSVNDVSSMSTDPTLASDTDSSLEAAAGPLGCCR
Calcium/calmodulin-dependent protein kinase type 1D (Homo sapiens), sequence (Q8IU85 whole entry, looked up): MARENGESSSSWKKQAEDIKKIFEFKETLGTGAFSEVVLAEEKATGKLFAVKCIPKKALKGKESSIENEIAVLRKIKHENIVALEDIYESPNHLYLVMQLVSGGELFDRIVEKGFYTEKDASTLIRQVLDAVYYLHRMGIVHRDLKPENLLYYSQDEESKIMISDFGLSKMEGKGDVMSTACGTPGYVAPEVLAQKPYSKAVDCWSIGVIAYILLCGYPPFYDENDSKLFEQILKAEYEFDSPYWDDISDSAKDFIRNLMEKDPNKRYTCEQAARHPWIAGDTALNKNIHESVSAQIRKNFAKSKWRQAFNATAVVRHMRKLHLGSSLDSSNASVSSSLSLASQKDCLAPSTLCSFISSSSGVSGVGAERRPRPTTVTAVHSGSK

O=C1Nc2ncccc2/C1=C1/Nc2ncccc2C1=O
Activity [1]: 82%
Activity [2]: 140%
Activity [3]: 55%
Activity (MCF7 [4]): 21.66%
Activity [5]: 91%
GI50 [6]: 502 nM
Activity [7]: 97%
Activity [8]: 76%
GI50 (DU-145): 474 nM
Activity [9]: 94%
Activity [10]: 95%
Activity [11]: 89%
Activity [12]: 99%
Activity [13]: 107%
TIME [14]: 0.5 h
Activity [15]: 67%
Activity [16]: 160%
Activity [17]: 87%
Activity [18]: 86%
Activity [19]: 70%
Activity [20]: 106%
GI50 (IGROV-1): 577 nM
Activity [21]: 125%
Activity [22]: 79%
Activity [23]: 114%
Activity [24]: 116%
GI50 [25]: 1900 nM
Activity [26]: 132%
Activity [27]: 80%
inhibition [28]: Active
Activity (MCF7 [29]): 63.05%
Activity [30]: 86%
Activity (MCF7 [31]): 59.53%
Activity [32]: 108%
